Experimental data taken from ChEMBL document CHEMBL3994578, “Optimization of benzoquinone and hydroquinone derivatives as potent inhibitors of human 5-lipoxygenase” (Eur J Med Chem, 2017).
Calls of active or inactive are those of the source. The rule behind the calls is not given here.

target: T1, Polyunsaturated fatty acid 5-lipoxygenase (Homo sapiens, UniProt P09917); assay: Inhibition of recombinant human 5-lipoxygenase expressed in Escherichia coli BL21 using arachidonic acid as substrate preincubated for 15 mins followed by substrate addition measured after 10 mins by RP-HPLC method; conditions: not given
T1 sequence (P09917 whole entry): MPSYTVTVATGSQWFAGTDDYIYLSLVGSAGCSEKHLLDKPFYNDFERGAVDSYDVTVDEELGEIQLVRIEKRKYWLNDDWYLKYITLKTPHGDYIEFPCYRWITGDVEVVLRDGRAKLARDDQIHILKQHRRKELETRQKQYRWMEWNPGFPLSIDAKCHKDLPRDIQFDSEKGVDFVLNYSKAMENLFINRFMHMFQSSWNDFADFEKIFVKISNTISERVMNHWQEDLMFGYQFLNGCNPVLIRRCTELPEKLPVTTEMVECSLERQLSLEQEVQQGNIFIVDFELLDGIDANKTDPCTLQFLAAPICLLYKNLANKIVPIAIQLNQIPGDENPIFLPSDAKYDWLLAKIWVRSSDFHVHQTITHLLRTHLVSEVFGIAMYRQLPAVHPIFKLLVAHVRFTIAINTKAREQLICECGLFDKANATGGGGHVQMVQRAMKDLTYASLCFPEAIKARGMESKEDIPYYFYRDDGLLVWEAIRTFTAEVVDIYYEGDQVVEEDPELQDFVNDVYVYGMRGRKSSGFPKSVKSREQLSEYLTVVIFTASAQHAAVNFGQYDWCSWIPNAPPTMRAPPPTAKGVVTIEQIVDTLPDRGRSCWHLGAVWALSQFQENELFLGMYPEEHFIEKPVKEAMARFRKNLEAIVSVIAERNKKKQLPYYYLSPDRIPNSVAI
How it was run: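 5-LO expressed in E. coli BL21 (pT3-5-LO) was semi-purified on ATP-agarose; 0.5 µg was used in 1 mL PBS with 1 mM EDTA and 1 mM ATP. Compound or 0.1% DMSO was preincubated 15 min at 4 °C, then samples were prewarmed 30 s at 37 °C. Reaction was started with 2 mM CaCl2 plus 20 μM AA and run 10 min at 37 °C. It was stopped with cold methanol, and products were measured by RP-HPLC. IC50 was read graphically from 4-5 concentrations; n = 3-4.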

IC50 [µM] | SMILES
1.84 | COC1=CC(=O)C(OC)=C(CCCCCCCCO)C1=O
1.96 | COC1=CC(=O)C(=O)C(CCCCCCCCCCCO)=C1OC
1.08 | COC1=CC(=O)C(=O)C(CCCCCCCCCCO)=C1OC
1.51 | COC1=CC(=O)C(OC)=C(CCCCCCCCCCCO)C1=O
0.49 | COC1=CC(=O)C(OC)=C(C(CCCCCCCCCO)OC(C)=O)C1=O (stereo not drawn)
0.1 | CCCCCCCCCCCc1c(O)c(O)cc(OC)c1OC
1.75 | COC1=CC(=O)C(OC)=C(CCCCCCCCCCO)C1=O
0.26 | CCCCCCCCCCCCCc1c(O)c(OC)cc(O)c1OC
1.46 | COC1=CC(=O)C(OC)=C(C(O)CCCCCCCCCO)C1=O (stereo not drawn)
0.06 | CCCCCCCCCCCCCc1c(O)c(O)cc(OC)c1OC
0.22 | COC1=CC(=O)C(=O)C(CCCCCCCCO)=C1OC
0.24 | CCCCCCCCCCCCc1c(O)c(O)cc(OC)c1OC

SMILES | IC50 [µM]
CCCCCCCCCCCCCc1c(O)c(O)cc(OC)c1O | 0.29

target: T1, Polyunsaturated fatty acid 5-lipoxygenase; assay: Inhibition of 5-lipoxygenase in human neutrophils assessed as inhibition of A23187-induced product formation using arachidonic acid as substrate preincubated for 15 mins followed by substrate and A23187 addition measured after 10 mins by RP-HPLC method; conditions: not given
How it was run: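 Freshly isolated human neutrophils (5×10^6, from leukocyte concentrates by dextran sedimentation and Nycoprep) were taken up in 1 mL PBS pH 7.4 with 1 mg/mL glucose and 1 mM CaCl2. Cells were preincubated 15 min at 37 °C with compound or 0.1% DMSO, then stimulated with 2.5 μM A23187 plus 20 μM arachidonic acid for 10 min at 37 °C. The reaction was stopped with methanol on ice, and LTB4 all-trans isomers and 5-H(P)ETE were measured by RP-HPLC. IC50 was read graphically from 4-5 concentrations; 3-4 independent experiments.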

IC50 [µM] | SMILES
0.33 | COC1=CC(=O)C(OC)=C(CCCCCCCCO)C1=O
0.12 | COC1=CC(=O)C(=O)C(CCCCCCCCCCCO)=C1OC
0.36 | COC1=CC(=O)C(=O)C(CCCCCCCCCCO)=C1OC
0.2 | COC1=CC(=O)C(OC)=C(CCCCCCCCCCCO)C1=O
1.62 | COC1=CC(=O)C(OC)=C(C(CCCCCCCCCO)OC(C)=O)C1=O (stereo not drawn)
0.03 | CCCCCCCCCCCc1c(O)c(O)cc(OC)c1OC
0.55 | COC1=CC(=O)C(OC)=C(CCCCCCCCCCO)C1=O
0.31 | CCCCCCCCCCCCCc1c(O)c(OC)cc(O)c1OC
0.66 | COC1=CC(=O)C(OC)=C(C(O)CCCCCCCCCO)C1=O (stereo not drawn)
0.028 | CCCCCCCCCCCCCc1c(O)c(O)cc(OC)c1OC
0.15 | COC1=CC(=O)C(=O)C(CCCCCCCCO)=C1OC
0.09 | CCCCCCCCCCCCc1c(O)c(O)cc(OC)c1OC

SMILES | IC50 [µM]
CCCCCCCCCCCCCc1c(O)c(O)cc(OC)c1O | 1.6

target: T2, Polyunsaturated fatty acid 5-lipoxygenase (Homo sapiens) (UniProt P09917); assay: Non-competitive inhibition of recombinant human 5-lipoxygenase expressed in Escherichia coli BL21 using varying levels of arachidonic acid as substrate preincubated for 15 mins followed by substrate addition measured after 10 mins by RP-HPLC method; conditions: not given
T2 sequence (whole entry): T1 sequence (P09917 whole entry)
How it was run: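 Semi-purified recombinant 5-LO (0.5 µg, E. coli BL21) in PBS with 1 mM EDTA and 1 mM ATP was preincubated 15 min at 4 °C with compound or 0.1% DMSO, then prewarmed 30 s at 37 °C. Reaction was started with 2 mM CaCl2 plus varying arachidonic acid concentrations and run 10 min at 37 °C. Products were measured by RP-HPLC as percent of control; n = 3.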

inhibition | SMILES
Active | CCCCCCCCCCCCCc1c(O)c(O)cc(OC)c1OC
Active | CCCCCCCCCCCCCC1=C(OC)C(OC)=CC(=O)C1=O

tested on: Mus musculus; assay: Anti-inflammatory activity in CD-1 mouse assessed as inhibition of carrageenan-induced paw edema at 1 mg/kg, ip pretreated for 30 mins followed by carrageenan injection measured after 4 hrs by hydroplethismometric method relative to control; format: functional; conditions: CD-1, ip
How it was run: (§1)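 Male CD-1 mice (35–40 g), n = 6 per group, given compound or vehicle (DMSO) i.p. 30 min before a subplantar injection of 50 μL 1% (w/v) carrageenan under light enflurane anaesthesia. Paw volume was read by hydroplethysmometer before injection (basal) and at 2, 4, 6, 24, 48 and 72 h. Data are mean ± SEM; two-way ANOVA with Bonferroni post test.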

SMILES | inhibition in vivo at 1 mg/kg [%]
CCCCCCCCCCCCCc1c(O)c(O)cc(OC)c1OC | 77.4
CCCCCCCCCCCCCC1=C(OC)C(OC)=CC(=O)C1=O | 75

tested on: Mus musculus; assay: Anti-inflammatory activity in CD-1 mouse assessed as inhibition of carrageenan-induced paw edema at 1 mg/kg, ip pretreated for 30 mins followed by carrageenan injection measured up to 48 hrs by hydroplethismometric method; format: functional, organism-based; conditions: not given; how it was run: as §1

SMILES | inhibition
CCCCCCCCCCCCCC1=C(OC)C(OC)=CC(=O)C1=O | Active

tested on: Mus musculus; assay: Anti-inflammatory activity in CD-1 mouse assessed as inhibition of carrageenan-induced paw edema at 1 mg/kg, ip pretreated for 30 mins followed by carrageenan injection measured up to 72 hrs by hydroplethismometric method; format: functional, organism-based; conditions: not given; how it was run: as §1

SMILES | inhibition
CCCCCCCCCCCCCc1c(O)c(O)cc(OC)c1OC | Active

tested on: Mus musculus; assay: Anti-inflammatory activity in CD-1 mouse model of Zymosan-induced peritonitis assessed as LTC4 level in peritoneal lavage at 1 mg/kg, ip pretreated for 30 mins followed by Zymosan injection measured after 30 mins by EIA (reference value: 10.48 +/- 1.72 ng/ml); format: functional; conditions: not given

SMILES | Activity [ng/mL]
CCCCCCCCCCCCCc1c(O)c(O)cc(OC)c1OC | 1.58
CCCCCCCCCCCCCC1=C(OC)C(OC)=CC(=O)C1=O | 0.14

tested on: Mus musculus; assay: Anti-inflammatory activity in CD-1 mouse model of Zymosan-induced peritonitis assessed as LTC4 level in peritoneal lavage at 10 mg/kg, ip pretreated for 30 mins followed by Zymosan injection measured after 30 mins by EIA (reference value: 10.48 +/- 1.72 ng/ml); format: functional; conditions: not given

SMILES | Activity [ng/mL]
CC(c1cc2ccccc2s1)N(O)C(N)=O (stereo not drawn) [ZILEUTON] | 3.35

tested on: Mus musculus; assay: Anti-inflammatory activity in CD-1 mouse model of Zymosan-induced peritonitis assessed as inflammatory cells in peritoneal lavage at 1 mg/kg, ip pretreated for 30 mins followed by Zymosan injection measured after 4 hrs (reference value: 7 +/- 0.47 10^6No_unit); format: functional; conditions: not given

SMILES | Activity
CCCCCCCCCCCCCc1c(O)c(O)cc(OC)c1OC | 3.08 10^6 cells
CCCCCCCCCCCCCC1=C(OC)C(OC)=CC(=O)C1=O | 3.78 10^6 cells

tested on: Mus musculus; assay: Anti-inflammatory activity in CD-1 mouse model of Zymosan-induced peritonitis assessed as inflammatory cells in peritoneal lavage at 10 mg/kg, ip pretreated for 30 mins followed by Zymosan injection measured after 4 hrs (reference value: 7 +/- 0.47 10^6No_unit); format: functional; conditions: not given

SMILES | Activity
CC(c1cc2ccccc2s1)N(O)C(N)=O (stereo not drawn) [ZILEUTON] | 2.88 10^6 cells
